Laboratory results reported in ChEMBL document CHEMBL2396643, “Discovery of a small molecular compound simultaneously targeting RXR and HADC: design, synthesis, molecular docking and bioassay” (Bioorg Med Chem Lett, 2013).
pEC50, pIC50: −log10 of the molar value.

Experiments:
[1] = tested on: DU-145; experiment: Cytotoxicity against human DU145 cells assessed as growth inhibition after 72 hrs by MTT assay; type: functional, cell-based; conditions: DU-145, 72 h
Procedure, shortened: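 Seeded at 3000 cells/well and incubated with diluted compounds, with bexarotene and SAHA as positive controls, for 72 h. Final DMSO 0.1%. Remaining cells quantified with MTT dye per manufacturer instructions.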

[2] = tested on: KB; experiment: Cytotoxicity against bexarotene-resistant human KB cells assessed as growth inhibition after 48 hrs by MTT assay; type: functional, cell-based
Procedure, shortened: (§1)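 Cells seeded at 3000 per well and exposed to diluted compounds, with bexarotene and SAHA as positive controls, for 48 h (drug-resistant cells) or 72 h (parental cells). Final DMSO 0.1%. Cell number determined by MTT dye per manufacturer instructions.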

[3] = Cytotoxicity against human GBC-SD cells assessed as growth inhibition after 72 hrs by MTT assay; type: functional, cell-based
[4] = target: T1, Histone deacetylase (Homo sapiens) (UniProt Q13547+O15379+Q9UBN7+Q92769+Q9UQL6+Q8WUI4+Q9BY41+Q96DB2+P56524+Q9UKV0+Q969S8); experiment: Inhibition of HDAC in human HL60 cells assessed as increase in p21 WAF1/CIP1 level after 48 hrs by Western blot analysis; type: cell-based; conditions: HL-60
Procedure, shortened: (§2)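 About 1 × 10⁷ HL60 cells exposed to compound or SAHA for 48 h. Nuclear protein extracted, equal protein amounts resolved on 10–15% SDS–PAGE and blotted to PVDF. Probed for acetylated H3 and p21WAF1/CIP1, with histone H3 and β-actin as loading controls. ECL detection on X-ray film, densitometry relative to control.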

[5] = target: Histone deacetylase; experiment: Inhibition of HDAC isolated from human HeLa cell nuclear extract after 30 mins by fluorescence assay; type: protein assay
[6] = Cytotoxicity against human Hep3B cells assessed as growth inhibition after 72 hrs by MTT assay; type: functional, cell-based, Hep 3B2
[7] = target: T1, Histone deacetylase (Homo sapiens); experiment: Inhibition of HDAC in human HL60 cells assessed as increase in acetylated H3 level after 48 hrs by Western blot analysis; type: cell-based; conditions: HL-60; procedure, shortened: as §2
[8] = tested on: A549/SAHA; experiment: cells; conditions: Homo sapiens, 48 h
[9] = tested on: A549; experiment: Cytotoxicity against human A549 cells assessed as growth inhibition after 72 hrs by MTT assay; type: functional, cell-based; conditions: A549, 72 h
[10] = tested on: KB; experiment: Cytotoxicity against human KB cells assessed as growth inhibition after 72 hrs by MTT assay; type: functional, cell-based; procedure, shortened: as §1
[11] = target: T1, Histone deacetylase (Homo sapiens); experiment: Inhibition of HDAC in human HL60 cells using Boc-Lys(Ac)-pNA as substrate incubated for 24 hrs prior to substrate addition measured after 90 mins by fluorescence assay; type: cell-based; conditions: HL-60
Procedure, shortened: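 HL60 cells exposed to a range of compound concentrations or SAHA for 24 h, then lysed and protein measured by BCA. Lysates incubated with Boc-Lys(Ac)-pNA (10 mM) in HDAC assay buffer for 90 min at 37 °C. Lysine Developer added and incubated 30 min at 37 °C before plate-reader readout. Mean ± SD of three determinations.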

[12] = target: T2, Retinoic acid receptor RXR-alpha (Homo sapiens, UniProt P19793); experiment: Transactivation of human RXRalpha transfected in human 293 cells after 48 hrs by dual-luciferase reporter gene assay; type: cell-based, HEK293
T2 sequence (P19793 whole entry): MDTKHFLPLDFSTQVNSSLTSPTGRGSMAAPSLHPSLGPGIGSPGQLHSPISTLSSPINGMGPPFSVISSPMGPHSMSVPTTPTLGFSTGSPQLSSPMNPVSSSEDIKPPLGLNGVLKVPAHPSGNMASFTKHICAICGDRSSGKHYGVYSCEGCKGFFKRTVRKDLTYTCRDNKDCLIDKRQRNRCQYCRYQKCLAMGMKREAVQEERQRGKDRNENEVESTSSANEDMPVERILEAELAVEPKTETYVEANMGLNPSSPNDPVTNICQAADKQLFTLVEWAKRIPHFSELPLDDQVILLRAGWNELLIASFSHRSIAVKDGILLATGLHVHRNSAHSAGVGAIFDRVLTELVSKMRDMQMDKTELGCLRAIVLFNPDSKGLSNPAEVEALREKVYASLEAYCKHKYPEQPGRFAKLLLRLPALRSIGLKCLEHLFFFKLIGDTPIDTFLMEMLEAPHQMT

[13] = tested on: HGC-27; experiment: Cytotoxicity against human HGC27 cells assessed as growth inhibition after 72 hrs by MTT assay; type: functional, cell-based; conditions: HGC-27, 72 h

Compound | pIC50 [1] | pIC50 [2] | pIC50 [3] | inhibition [4] | IC50 [5] | pIC50 [6] | inhibition [7] | pIC50 [8] | pIC50 [9] | pIC50 [10] | inhibition [11] | pEC50 [12] | pIC50 [13]
O=C(CCCCCCC(=O)Nc1ccccc1)NO [VORINOSTAT] | 4.57 | – | – | – | – | – | – | – | – | – | – | – | –
C=C(c1ccc(C(=O)NO)cc1)c1cc2c(cc1C)C(C)(C)CCC2(C)C | 4.85 | 4.77 | 4.62 | Dose-dependent effect | 6.7 µM | 4.76 | Dose-dependent effect | 5.42 | 5.03 | 5.21 | Dose-dependent effect | 7.71 | 5.07
C=C(c1ccc(C(=O)O)cc1)c1cc2c(cc1C)C(C)(C)CCC2(C)C [BEXAROTENE] | 4.21 | 4.33 | 4.13 | – | – | 3.72 | – | – | – | 5.06 | – | – | 4.49
